Bioassay records (PubChem BioAssay)
HCV NS3 hel inh: inhibitors of HCV NS3 helicase, primary screen, biochemical, Cy5 molecular beacon fluorescence. inhibition, % at 10.9 µM. Hepatitis C virus NS3 helicase. AID 1800, 2009. NS3 helicase DNA unwinding. 0.56% of 290,000 active;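 active means inhibition above the mean of all tested compounds plus 3 SD, set per campaign, cut at about 35% in these data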
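test system = hepatitis C virus NS3 helicase domain fragment enzyme | reagent = annealed dual-labelled DNA beacon duplex, ATP-started | times = 1 h at 25 °C | detection = Cy5 fluorescence, 0 and 60 min reads | read-out basis = percent inhibition from t60/t0 fluorescence ratio | control set = DMSO and thioflavine S | replication = one well per compound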
MEKK2 WT-MEK5: modulators of MEK5 binding to wildtype MEKK2, primary screen, biochemical, multiplex bead flow cytometry, Alexa488-MEK5 | Mitogen-activated protein kinase kinase kinase 2 (Homo sapiens), Q9Y2U5 | 1.1% of 290,000 active | binding response (% of control), % at 10 µM | Alexa488-MEK5 binding to MEKK2 WT; actives lie on both sides; in the data active means binding response below about 67% or above about 130%
MEKK2mut PB1 HTS: MEK5 binding signal on mutant MEKK2 PB1, primary screen, biochemical, multiplex bead flow cytometry, Alexa488-MEK5. Alexa488-MEK5 binding to MEKK2 mutant. percent response, % at 10 µM. 0.35% of 290,000 active; in the data active means percent response above about 24%, passing the limit was not always enough
MEKK3 PB1 HTS: modulators of MEKK3-MEK5 PB1 binding, primary screen, biochemical, wildtype MEKK3, multiplex bead flow cytometry, Alexa488-MEK5 | AID 1529, 2009 | bead-based flow cytometry, Alexa488-MEK5 binding to MEKK3; actives lie on both sides; 0 = blocked by unlabeled MEK5, 100 = vehicle | 1.4% of 290,000 active | Mitogen-activated protein kinase kinase kinase 3 (Homo sapiens), Q99759 | binding response (% of control), % at 10 µM;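 active means binding response more than 3 SD above or below the average of its plate-row segment, actives on both sides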;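 further: Alexa488 bead fluorescence after subtracting the streptavidin-only scavenger bead signal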
DNA FID counter: compounds displacing fluorescent DNA intercalator, primary screen, artefact control for HCV NS3 helicase inhibitor project, biochemical, FID fluorescence. DNA fluorescent intercalator displacement. inhibition, % at 7.9 µM. 0.17% of 290,000 active. AID 1845, 2009; in the data active means inhibition above about 37%;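 further: higher means more ethidium bromide displaced from hairpin DNA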
T cruzi repl: inhibitors of intracellular T. cruzi growth, primary screen, luminescence, NIH3T3 host cells; T. cruzi beta-gal in NIH3T3, 90 h; inhibition, % (test concentration not listed); 1.4% of 300,000 active; AID 1885, 2009;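 active means mean inhibition across valid replicates above about 55%, limit read from the data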;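 further: signal also drops with host cell toxicity which is not excluded here; higher percent means less beta-gal luminescence so fewer parasites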
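compound dosing = single 50 nL compound addition per well in DMSO | material = NIH/3T3 host cells with β-galactosidase reporter T. cruzi | input = 5,000 host fibroblasts per well | timing = ≥90 h infection period, 3 h prior cell attachment | read-out basis = percent inhibition of parasite-derived β-gal signal | detection = GalScreen β-gal luminescence, detergent lysis, 60 min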
MEKK2wt confirm: modulators of MEK5 binding to wildtype MEKK2, confirmation, biochemical, single concentration, multiplex bead flow cytometry; AID 1892, 2009; Alexa488-MEK5 binding to MEKK2 WT; actives lie on both sides; 2.4% of 5,900 active; binding response (% of control), % at 10 µM; shares compounds with MEKK3 PB1 HTS; in the data active means binding response below about 16% or above about 210%; inactive means in between
MEKK2mut confirm: mutant MEKK2 PB1-MEK5 binding signal retest – biochemical, single concentration, multiplex bead flow cytometry, confirmation; shares compounds with MEKK3 PB1 HTS; Alexa488-MEK5 binding to MEKK2 mutant; percent response, % at 10 µM; 2% of 5,900 active; in the data active means percent response mostly above about 71%, no sharp cut-off; inactive means mostly below about 38%;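 further: higher means compound restores mutant binding toward wildtype level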
MEKK3 confirm: MEKK3 wild-type PB1 binding to MEK5, inhibitors, confirmation, biochemical, bead multiplex flow cytometry, single concentration, wildtype; 1.8% of 5,900 active; Alexa488-MEK5 binding to MEKK3; hits give low values; binding response (% of control), % at 10 µM; shares compounds with MEKK3 PB1 HTS;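 active means binding response below 72% of control, or above a set upper limit, though filed actives all read lower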
Each line names hits and unclear results; the compound was inactive in the other large screens (follow-up assays come after a bar, where shown); [ ] = another dose, or the depositor's remark. In the library only some 4.1% were active in any assay of this set; here they are far more common.

O=C(NCc1ccccc1Cl)c1ccc2c(c1)OCO2	none
COc1ccc(C(CC(=O)c2ccc(O)cc2)S(=O)(=O)c2ccc(C)cc2)cc1 (stereo not drawn)	MEKK2 WT-MEK5 37.0[inhibitor], MEKK3 PB1 HTS 26.0[inhibitor] | MEKK2wt confirm inactive | MEKK2mut confirm inactive | MEKK3 confirm inactive
CC1(C)CC(CC(=O)Nc2ccccc2[N+](=O)[O-])C(=O)O1 (stereo not drawn)	MEKK3 PB1 HTS 147.0 | MEKK2wt confirm inactive | MEKK2mut confirm inactive | MEKK3 confirm inactive
Cc1ccc(-c2nnc(OCc3cccnc3)c3ccccc23)cc1	none
COC(=O)C1=C(C)NC(=S)N(C(C)=O)C1c1ccc(OC)c(OC)c1 (stereo not drawn)	none
N#CC1=C(N)OC(c2ccccc2)=C(C#N)C1c1ccc2c(c1)OCO2 (stereo not drawn)	MEKK3 PB1 HTS 133 | MEKK2wt confirm inactive | MEKK2mut confirm inactive | MEKK3 confirm inactive
Cc1cc(C)n(-c2nc(SCC(=O)O)c3c4c(sc3n2)COC(C)(C)C4)n1	none
O=C(NCC(=O)N(c1ccccc1)C(C(=O)NCC1CCCO1)c1ccccc1)c1ccco1 (stereo not drawn)	MEKK3 PB1 HTS 125.0 | MEKK2wt confirm inactive | MEKK2mut confirm inactive | MEKK3 confirm inactive
COC(=O)c1cc(C)sc1NC(=O)C1CC(=O)NN1Cc1ccccc1 (stereo not drawn)	MEKK3 PB1 HTS 137 | MEKK2wt confirm inactive | MEKK2mut confirm inactive | MEKK3 confirm inactive
COc1ccc(CNC(=O)C(CCSC)NS(=O)(=O)c2ccccc2F)cc1 (stereo not drawn)	none
C=CCn1cnc2c(nnn2-c2ccc(OC)c(OC)c2)c1=O	none
Cc1oc2c(C)c(O)ccc2c(=O)c1-c1cnn(-c2ccccc2)c1	MEKK3 PB1 HTS 69[inhibitor] | MEKK2wt confirm inactive | MEKK2mut confirm inactive | MEKK3 confirm inactive
CC(C)=CCCC(C)CN1CCC(N2CCC(C(=O)NC(C)C)CC2)CC1 (stereo not drawn)	none
O=[N+]([O-])c1cc(C(F)(F)F)ccc1Sc1nccn1Cc1ccccc1	none
COc1c2occc2c(OC(C)=O)c2c(=O)cc(C)oc12	MEKK2mut PB1 HTS 49.0, MEKK3 PB1 HTS 80.0[inhibitor] | MEKK2wt confirm inactive | MEKK2mut confirm inactive | MEKK3 confirm inactive
COc1ccc(OC)c(/C=N/NC(=O)CCc2ccc(O)c(O)c2)c1	MEKK3 PB1 HTS 136.0 | MEKK2wt confirm inactive | MEKK2mut confirm inactive | MEKK3 confirm inactive
COc1ccc(S(=O)(=O)N2CCCOC2CNC(=O)C(=O)NC2CCCC2)cc1 (stereo not drawn)	none
CC(=O)c1c(C)[nH]c(C(=O)CN2C(=O)NC(CCc3ccccc3)C2=O)c1C (stereo not drawn)	none
O=C(Cn1c(=O)n(-c2ccccc2)c(=O)c2oc3ccccc3c21)Nc1ccccc1	MEKK3 PB1 HTS 131 | MEKK2wt confirm inactive | MEKK2mut confirm inactive | MEKK3 confirm inactive
O=C(C1CCCO1)N1CCN(c2ccccn2)CC1 (stereo not drawn)	MEKK3 PB1 HTS 73.0[inhibitor] | MEKK2wt confirm inactive | MEKK2mut confirm inactive | MEKK3 confirm inactive
COCCN1C(=O)/C(=C/c2ccc(N3CCCC3)cc2)SC1=S	MEKK2 WT-MEK5 59[inhibitor] | MEKK2wt confirm inactive | MEKK2mut confirm inactive | MEKK3 confirm inactive
